Measured values reported in ChEMBL document CHEMBL2177082, “Identification of a promising drug candidate for the treatment of type 2 diabetes based on a P2Y(1) receptor agonist” (J Med Chem, 2012).
The source made the active and inactive calls. No cut-off for these calls is given here.

Legend:
[1] = target: P2Y purinoceptor 1 (Rattus norvegicus) (UniProt P49651); experiment: Agonist activity at rat P2Y1R assessed as glucose-dependent insulin secretion relative to control; format: functional
[2] = target: T1, P2Y purinoceptor 1 (Rattus norvegicus, UniProt P49651); experiment: Agonist activity at rat P2Y1R expressed in HEK293 cells assessed as release of intracellular calcium by fluorescence based assay; format: functional, cell-based
T1 sequence (P49651 whole entry): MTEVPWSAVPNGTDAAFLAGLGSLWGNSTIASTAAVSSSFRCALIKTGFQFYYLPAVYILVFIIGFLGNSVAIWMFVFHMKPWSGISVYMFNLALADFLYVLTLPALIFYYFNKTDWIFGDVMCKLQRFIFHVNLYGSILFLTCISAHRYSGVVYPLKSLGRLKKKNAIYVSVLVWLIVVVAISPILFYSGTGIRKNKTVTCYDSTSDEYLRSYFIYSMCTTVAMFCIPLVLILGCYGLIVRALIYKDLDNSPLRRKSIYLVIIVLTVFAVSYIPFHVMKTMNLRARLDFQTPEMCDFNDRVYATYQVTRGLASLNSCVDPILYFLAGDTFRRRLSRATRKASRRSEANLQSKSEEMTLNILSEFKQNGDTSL

[3] = target: T1, P2Y purinoceptor 1; experiment: Agonist activity at rat P2Y1R assessed as glucose-dependent insulin secretion; format: functional
[4] = system: Serum; experiment: (§1) Half life in human serum at 40 mM by HPLC; format: ADME, cell-free; conditions: 40000 µM
Method in brief: (§2)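 Serum came from a healthy volunteer's whole blood (12 h at 4 °C, spun 1500g, stored at −80 °C). A 40 mM stock in water was mixed with serum and RPMI-1640 (1:3 serum:medium) and incubated at 37 °C for up to 24 h.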

[5] = target: P2Y purinoceptor 1 (Meleagris gallopavo, UniProt P49652); experiment: Agonist activity at turkey P2Y1R expressed in 1321N1 cells assessed as increase in intracellular calcium concentration by spectrofluorimetry; format: functional, cell-based
P2Y purinoceptor 1 (Meleagris gallopavo, UniProt P49652), sequence (P49652 whole entry): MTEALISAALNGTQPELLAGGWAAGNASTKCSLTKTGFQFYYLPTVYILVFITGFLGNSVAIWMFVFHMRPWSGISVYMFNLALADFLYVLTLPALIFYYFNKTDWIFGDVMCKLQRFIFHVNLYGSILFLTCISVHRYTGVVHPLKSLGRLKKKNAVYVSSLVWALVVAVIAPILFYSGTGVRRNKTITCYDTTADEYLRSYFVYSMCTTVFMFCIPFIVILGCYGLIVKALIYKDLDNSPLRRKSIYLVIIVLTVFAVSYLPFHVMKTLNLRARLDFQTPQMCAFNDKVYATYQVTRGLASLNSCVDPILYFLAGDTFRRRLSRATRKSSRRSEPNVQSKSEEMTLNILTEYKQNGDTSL
Method in brief: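 Cell suspensions were treated with nucleotide at various concentrations at 37 °C in 10 mM Hepes-buffered saline pH 7.4 with 1 mM CaCl2 and 1 mM MgCl2. Maximal [Ca2+]i rise was read by dual-excitation spectrofluorometry and fitted to give EC50. Three experiments on separate days.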

[6] = Half life in Tris buffer at pH 9.8 at 0.2 mg by HPLC in presence of alkaline phosphatase; format: physicochemical; conditions: in vitro
Method in brief: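 Compound 0.2 mg incubated with calf intestine alkaline phosphatase 12.5 units in Tris-HCl/MgCl2 at final pH 9.8 and 37 °C. Sampled hourly for 8 h; reaction stopped at 80 °C for 15 min. Samples passed through an anion-exchange cartridge. Half-life from change in HPLC peak area.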

[7] = target: P2Y purinoceptor 2 (Homo sapiens) (UniProt P41231); experiment: Agonist activity at P2Y2R; format: functional
P2Y purinoceptor 2 (Homo sapiens), sequence (P41231 whole entry): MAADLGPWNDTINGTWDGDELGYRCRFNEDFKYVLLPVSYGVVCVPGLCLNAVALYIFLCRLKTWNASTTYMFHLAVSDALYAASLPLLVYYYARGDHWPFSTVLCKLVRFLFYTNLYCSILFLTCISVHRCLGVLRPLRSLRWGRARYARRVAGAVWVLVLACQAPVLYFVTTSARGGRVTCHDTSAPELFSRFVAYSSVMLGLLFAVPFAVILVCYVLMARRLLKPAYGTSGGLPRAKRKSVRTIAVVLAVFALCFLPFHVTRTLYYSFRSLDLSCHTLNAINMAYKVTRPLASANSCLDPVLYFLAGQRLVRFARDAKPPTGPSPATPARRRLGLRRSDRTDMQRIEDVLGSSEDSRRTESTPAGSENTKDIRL

[8] = target: P2Y purinoceptor 4 (Homo sapiens) (UniProt P51582); experiment: Agonist activity at P2Y4R; format: functional
P2Y purinoceptor 4 (Homo sapiens), sequence (P51582 whole entry): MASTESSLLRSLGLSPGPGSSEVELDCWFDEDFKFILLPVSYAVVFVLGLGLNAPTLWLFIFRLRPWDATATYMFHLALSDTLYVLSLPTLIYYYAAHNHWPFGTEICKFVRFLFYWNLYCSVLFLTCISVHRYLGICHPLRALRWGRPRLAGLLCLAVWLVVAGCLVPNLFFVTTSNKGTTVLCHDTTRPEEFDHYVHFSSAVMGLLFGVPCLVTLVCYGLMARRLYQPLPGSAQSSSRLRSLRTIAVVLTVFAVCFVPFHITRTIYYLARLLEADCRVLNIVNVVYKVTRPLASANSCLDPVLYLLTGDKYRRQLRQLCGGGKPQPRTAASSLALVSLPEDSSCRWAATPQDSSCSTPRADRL

[9] = target: P2Y purinoceptor 6 (Homo sapiens) (UniProt Q15077); experiment: Agonist activity at P2Y6R; format: functional
P2Y purinoceptor 6 (Homo sapiens), sequence (Q15077 whole entry): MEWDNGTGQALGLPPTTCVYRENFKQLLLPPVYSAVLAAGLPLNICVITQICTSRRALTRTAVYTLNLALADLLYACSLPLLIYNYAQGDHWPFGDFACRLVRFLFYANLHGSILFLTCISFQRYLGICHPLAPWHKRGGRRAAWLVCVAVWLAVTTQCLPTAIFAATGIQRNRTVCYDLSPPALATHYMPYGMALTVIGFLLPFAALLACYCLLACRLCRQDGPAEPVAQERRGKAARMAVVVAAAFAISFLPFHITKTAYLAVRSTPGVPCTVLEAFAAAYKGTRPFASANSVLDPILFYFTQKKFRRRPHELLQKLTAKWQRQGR

[10] = system: Rattus norvegicus; experiment: Antiplatelet activity in Lewis rat assessed as inhibition of ADP-induced aggregation measuring prolongation in bleeding time at 10 mg/kg body weight, po administered 30 mins prior to tail incision measured after 5 mins; format: functional, organism-based; design: dose 10 mg/kg
Method in brief: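 Anesthetized Lewis rats (n = 5) were dosed orally 30 min before the tail was cut. Then 2 mm of tail tip was removed and the tail was placed upright in a saline-filled tube. Time to first arrest of bleeding (no bleeding for 20 s) was recorded.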

[11] = Half life in HCL/KCL buffer at pH 1.4 at 1.5 mg by HPLC; format: physicochemical
Method in brief: (§3)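 Diastereomeric mixture, 1.5 mg, dissolved in 0.2 M HCl/KCl buffer adjusted to pH 1.4 and kept at 37 °C with hourly sampling. Parent HPLC peak integrated over time (TEAA/acetonitrile 88:12) and fitted to pseudo-first-order kinetics to give rate constant and t1/2.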

[12] = Chemical stability in HCL/KCL buffer at pH 1.4 assessed as hydrolysis rate constant of compound at 1.5 mg incubated for 24 hrs measured after every 1 hr over 12 hrs by HPLC; format: physicochemical; conditions: pH 1.4, 24 h; method in brief: as §3
[13] = Metabolic stability in human serum assessed as hydrolysis of compound at 40 mM incubated for 24 hrs measured after every 1 hr over 24 hrs by HPLC; format: ADME, cell-free; conditions: read-out: Drug metabolism
Method in brief: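 40 mM stock in water, 4.5 μL, combined with 180 μL human serum (healthy volunteer) and 540 μL RPMI-1640 and incubated at 37 °C for up to 24 h. Aliquots were heated to 80 °C for 30 min, cleaned up, and analysed by HPLC. Heat-only controls were run without serum. Hydrolysis was followed from the change in HPLC peak area.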

[14] = system: Mus musculus; experiment: Antiplatelet activity in Balb/c mouse assessed as inhibition of ADP-induced aggregation measuring prolongation of bleeding time at 30 mg/kg body weight, iv; format: functional
Method in brief: (§4)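 Anaesthetised Balb/c mice given compound iv (0.3, 3 or 30 mg/kg) or saline. Five minutes later 2 mm of the tail tip was cut and the tail placed vertically in saline. Time to first arrest of bleeding (no bleeding for 20 s) was recorded. Bars are standard deviation.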

[15] = system: Mus musculus; experiment: Antidiabetic activity in db+/db- diabetic mouse model assessed as reduction in blood glucose level at 30 mg/kg body weight, iv administered 10 min post glucose challenge measured over 15 to 120 mins; format: functional, organism-based; design: dose 30 mg/kg
Method in brief: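 Male db+/db− mice, 8 weeks old, grouped by body weight and glucose, then fasted overnight. Oral glucose 2 g/kg by gavage. Compound 30 mg/kg iv as in the naive-animal OGTT; n = 5. Blood glucose by glucometer at −30, 0, 15, 30, 60 and 120 min.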

[16] = target: P2Y purinoceptor 12 (Homo sapiens) (UniProt Q9H244); experiment: Antagonist activity at human P2Y12R expressed in […] cells assessed as intracellular calcium level in presence of ADP; format: functional, cell-based
P2Y purinoceptor 12 (Homo sapiens), sequence (Q9H244 whole entry): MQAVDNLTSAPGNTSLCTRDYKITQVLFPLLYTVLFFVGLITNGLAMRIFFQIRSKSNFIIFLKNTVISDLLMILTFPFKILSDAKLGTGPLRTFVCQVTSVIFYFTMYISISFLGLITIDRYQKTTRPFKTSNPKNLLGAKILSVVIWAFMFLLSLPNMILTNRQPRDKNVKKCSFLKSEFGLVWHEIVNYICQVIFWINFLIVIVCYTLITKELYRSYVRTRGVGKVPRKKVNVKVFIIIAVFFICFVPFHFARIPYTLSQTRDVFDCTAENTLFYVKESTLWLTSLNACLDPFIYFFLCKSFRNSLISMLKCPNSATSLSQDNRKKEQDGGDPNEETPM

[17] = system: Rattus norvegicus; experiment: Antiplatelet activity in Lewis rat assessed as inhibition of ADP-induced aggregation measuring prolongation in bleeding time at 30 mg/kg body weight, po administered 30 mins prior to tail incision measured after 5 mins; format: functional, organism-based; design: dose 30 mg/kg
Method in brief: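 Lewis rats given compound 30 mg/kg or aspirin 10 mg/kg PO 30 min before tail incision; n = 5. 2 mm tail tip cut, tail placed in saline. Time to first bleeding arrest (20 s without bleeding) was recorded, and blood volume was judged against calibrated volumes after brief 600g spin.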

[18] = system: Mus musculus; experiment: Antiplatelet activity in Balb/c mouse assessed as inhibition of ADP-induced aggregation measuring prolongation in bleeding time at 30 mg/kg body weight, iv administered prior to tail incision measured after 5 mins relative to active clopidogrel metabolite R-361015; format: functional; method in brief: as §4
[19] = Antiplatelet activity in human platelet rich plasma assessed as inhibition of ADP-induced platelet aggregation at 0.3 to 10 uM measured after 6 mins by aggregometry relative to control; format: functional
Method in brief: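 Human platelet-rich plasma was obtained by spinning normal human plasma at 4400g for 30 s. PRP was incubated 15 min at 37 °C, then aggregation was induced with ADP (10 μM) and read after 6 min on a platelet aggregation profiler. PRP came from one subject, tested in duplicate. Prasugrel metabolite at 10 μM served as the positive control.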

[20] = system: Platelet; experiment: Antiplatelet activity in human platelet rich plasma assessed as inhibition of ADP-induced platelet aggregation measured after 6 mins by aggregometry; format: functional
Method in brief: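 Human PRP obtained by centrifuging plasma at 4400g for 30 s. PRP was incubated 15 min at 37 °C with compound (0.3–10 μM), then aggregation was induced with ADP 10 μM and read after 6 min on a platelet aggregation profiler. Prasugrel metabolite 10 μM served as positive control. One donor, duplicates.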

[21] = system: Mus musculus; experiment: Antidiabetic activity in STZ treated fasted ICR mouse assessed as reduction in blood glucose level at 30 mg/kg body weight, iv administered 10 min post glucose challenge measured over 15 to 120 mins; format: functional, organism-based; design: dose 30 mg/kg
Method in brief: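 Male ICR mice given STZ 100 mg/kg IP after 4 h fast. On day 10, after ~16 h overnight fast, oral D-glucose 1 g/kg was given at 0 min. Compound was dosed iv at 7.5, 15 or 30 mg/kg 10 min after glucose; saline controls. Blood glucose by glucometer at 15, 30, 60 and 120 min. n = 5.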

[22] = system: Rattus norvegicus; experiment: Antidiabetic activity in overnight fasted Wister Han rat assessed as reduction in blood glucose level at 30 mg/kg body weight, iv administered 10 mins post glucose challenge measured within 45 mins (reference value: 155 mg/dl); format: functional
[23] = as §1; format: ADME, cell-free; method in brief: as §2
[24] = system: Mus musculus; experiment: Antidiabetic activity in overnight fasted CD1 mouse assessed as reduction in blood glucose level at 30 mg/kg body weight, iv administered 10 mins post glucose challenge; format: functional, organism-based; design: dose 30 mg/kg
[25] = system: Serum; experiment: Ratio of half life of compound to half life of ADP in human serum at 40 mM by HPLC; format: ADME, cell-free; conditions: 40000 µM; method in brief: as §2

P2Y purinoceptor 1 (Rattus norvegicus), sequence (P49651 whole entry): as the sequence (P49651 whole entry) above

## B[P@@](=O)(OC[C@H]1O[C@@H](n2cnc3c(N)nc(SC)nc32)[C@H](O)[C@@H]1O)OP(=O)(O)OP(=O)(O)O
[1]
  fold change (FC): 9
[2]
  EC50: 0.0026 µM
[3]
  EC50: 0.0281 µM

## [BH3-][P@@](=O)(OC[C@H]1O[C@@H](n2cnc3c(N)ncnc32)[C@H](O)[C@@H]1O)OP(=O)([O-])[O-].[Na+].[Na+].[Na+]
[4]
  t1/2: 3.5 h
[5]
  EC50: 0.22 µM
[6]
  t1/2: 4.2 h

## BP(=O)(OC[C@H]1O[C@@H](n2cnc3c(N)ncnc32)[C@H](O)[C@@H]1O)OP(=O)(O)O (stereo not given in full)
[7]
  Activity: inactive
[8]
  Activity: inactive
[9]
  Activity: inactive

## BP(=O)(OC[C@H]1O[C@@H](n2cnc3c(N)nc(SC)nc32)[C@H](O)[C@@H]1O)OP(=O)(O)OP(=O)(O)OC[C@H]1O[C@@H](n2cnc3c(N)nc(SC)nc32)[C@H](O)[C@@H]1O.CCCCN(CCCC)CCCC.CCCCN(CCCC)CCCC.CCCCN(CCCC)CCCC (mixture of isomers)
[7]
  Activity: inactive
[8]
  Activity: inactive
[9]
  Activity: inactive

## CC(=O)Oc1ccccc1C(=O)O
[10]
  inhibition: Active

## [BH3-]P(=O)(OC[C@H]1O[C@@H](n2cnc3c(N)nc(SC)nc32)[C@H](O)[C@@H]1O)OP(=O)([O-])[O-].[Na+].[Na+].[Na+] (mixture of isomers)
[11]
  half-life: 7.3 h
[12]
  Drug degradation: 2 ×10⁻⁵ /s
[13]
  metabolised at 24 h, 40000 µM: 30%
[7]
  Activity: inactive
[8]
  Activity: inactive
[9]
  Activity: inactive

## Nc1ncnc2c1ncn2[C@@H]1O[C@H](COP(=O)(O)OP(=O)(O)O)[C@@H](O)[C@H]1O [ADENOSINE DIPHOSPHATE]
[4]
  t1/2: 2 h
[6]
  t1/2: 4 h

## [BH3-][P@@](=O)(OC[C@H]1O[C@@H](n2cnc3c(N)nc(SC)nc32)[C@H](O)[C@@H]1O)OP(=O)([O-])[O-].[Na+].[Na+].[Na+]
[14]
  Time: 16 min
[15]
  Activity: Active
[16]
  Activity: Active
[17]
  inhibition: Active
[18]
  fold change (FC): 1.5
[19]
  fold change (FC): 3
[20]
  inhibition: Active
[21]
  Activity: Active
[22]
  Activity: 87 mg/dL
[23]
  half-life at 40000 µM: > 24 h
[6]
  t1/2: 6 h

## B[P@](=O)(OC[C@H]1O[C@@H](n2cnc3c(N)nc(SC)nc32)[C@H](O)[C@@H]1O)OP(=O)(O)O
[24]
  Activity: inactive
[5]
  EC50: 1.1 µM

## B[P@@](=O)(OC[C@H]1O[C@@H](n2cnc3c(N)nc(SC)nc32)[C@H](O)[C@@H]1O)OP(=O)(O)OP(=O)(O)OC[C@H]1O[C@@H](n2cnc3c(N)nc(SC)nc32)[C@H](O)[C@@H]1O.CCCCN(CCCC)CCCC.CCCCN(CCCC)CCCC.CCCCN(CCCC)CCCC
[25]
  Ratio: 7
[23]
  half-life at 40000 µM: 14 h
[5]
  EC50: 0.14 µM

## B[P@](=O)(OC[C@H]1O[C@@H](n2cnc3c(N)ncnc32)[C@H](O)[C@@H]1O)OP(=O)(O)O
[5]
  EC50: 0.96 µM

## B[P@](=O)(OC[C@H]1O[C@@H](n2cnc3c(N)nc(SC)nc32)[C@H](O)[C@@H]1O)OP(=O)(O)OP(=O)(O)OC[C@H]1O[C@@H](n2cnc3c(N)nc(SC)nc32)[C@H](O)[C@@H]1O.CCCCN(CCCC)CCCC.CCCCN(CCCC)CCCC.CCCCN(CCCC)CCCC (single isomer, unassigned)
[25]
  Ratio: 7
[23]
  half-life at 40000 µM: 14 h
[5]
  EC50: 0.19 µM

## CC(=O)Oc1cc2c(s1)CCN(C(C(=O)C1CC1)c1ccccc1F)C2 (stereo not given)
[14]
  Time: 9 min

## CSc1nc(N)c2ncn([C@@H]3O[C@H](COP(=O)(O)OP(=O)(O)O)[C@@H](O)[C@H]3O)c2n1
[4]
  t1/2: 23 h
[13]
  metabolised at 24 h, 40000 µM: 50%
[6]
  t1/2: 4.5 h
